This is an account of results in ChEMBL document CHEMBL4699407, “Isoquinoline thiosemicarbazone displays potent anticancer activity with in vivo efficacy against aggressive leukemias” (RSC Med Chem, 2020).

Assay [1] relates to MIA PaCa-2. Nature of the assay: Cytotoxicity against human MIA PaCa2 cells assessed as reduction in cell viability in presence of Cu2+ incubated for 72 hrs by cell titer-glo luminescent cell viability assay. Format: functional, cell-based. Particulars: MIA PaCa-2, 72 h. Put shortly:
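Cells were grown in DMEM or RPMI with 10% FBS, without antibiotics, at 37 °C, 20% O2, 5% CO2. Adherent lines were seeded at 500 cells/well. Serially diluted compound was given with 20 μM Cu(II) (CuCl2) for 72 h; leukemia models received pre-formed 1:1 copper complex. ATP was read by CellTiter-Glo luminescence. IC50 is relative to DMSO-treated cells.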
For orientation: Cellular ATP, detected with luciferase, serves as a proxy for viable cell number.

The subject of assay [2] is MIA PaCa-2. Nature of the assay: Cytotoxicity against human MIA PaCa2 cells assessed as reduction in cell viability 72 hrs by cell titer-glo luminescent cell viability assay. Format: functional. The procedure, abridged:
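MIAPACA2 cells in conventional medium without copper supplement got serially diluted compound for 72 h. ATP content was read by CellTiter-Glo, and IC90 (90% proliferation inhibition vs DMSO control) was calculated.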

Molecules are shown by their SMILES.

One may read the IC90 as the concentration needed for an effect of 90%.

As for `NC(=S)N/N=C/c1nccc2ccccc12`, the IC90 in the assay with MIA PaCa-2 [1] was 2.21 µM. Same read-out and setting: then `CNC(=S)N/N=C/c1ncc(F)c2ccccc12`, with 0.114 µM. Take `CNC(=S)NN=Cc1nccc2c(NC)cccc12`: the IC90 with MIA PaCa-2 [1] is 0.607 µM; with MIA PaCa-2 [2], 4.24 µM. For `CNc1cccc2c(C=NNC(=S)N(C)C)ncc(F)c12` the same measures were 0.0423 µM and 0.327 µM. Take `CNC(=S)N/N=C/c1nccc2cc(F)ccc12`: the IC90 in the assay on MIA PaCa-2 [1] amounted to 0.233 µM.

In the case of `CNC(=S)N/N=C/c1nccc2ccccc12`, in the assay with MIA PaCa-2 [1], the IC90 was found to be 0.331 µM.

Consider `CN(C)C(=S)NN=Cc1ncc(F)c2ccccc12`, for which the IC90 is 0.0266 µM with MIA PaCa-2 [1] and 0.274 µM with MIA PaCa-2 [2]. `CN(C)C(=S)NN=Cc1nccc2ccccc12`: the IC90 with MIA PaCa-2 [1] was determined as 0.0737 µM; in the assay with MIA PaCa-2 [2], 29.6 µM. With `NC(=S)N/N=C/c1nccc2cc(F)ccc12`, the IC90 in the assay on MIA PaCa-2 [1] is 2.04 µM. As to `NC(=S)N/N=C/c1nccc2c(N)cccc12`, the IC90 with MIA PaCa-2 [1] was found to be 71.1 µM. For `CNc1c(F)ccc2c(C=NNC(=S)N(C)C)nccc12`, the results for the IC90 with MIA PaCa-2 [1] and with MIA PaCa-2 [2] were 0.0384 µM and 0.272 µM, respectively.

As for `CNc1cccc2c(/C=N/NC(N)=S)nccc12`, in the assay with MIA PaCa-2 [1], the IC90 is 5.33 µM. Regarding `CNC(=S)NN=Cc1nccc2c(N)cccc12`, the IC90 in the assay with MIA PaCa-2 [1] is 7.08 µM; in the assay with MIA PaCa-2 [2] it was 11.2 µM.

As to `NC(=S)N/N=C/c1ncc(F)c2ccccc12`, in the assay on MIA PaCa-2 [1], the IC90 came to 2.06 µM.
